Measured values: ChEMBL document CHEMBL1134769, “Potent and selective nonpeptide inhibitors of caspases 3 and 7” (J Med Chem, 2001)
Where “and” joins values, the source holds several entries; their conditions need not be identical. Equal entries are not always repeated. Calls of active or inactive are those of the source. The rule behind the calls is not given here.

Experiments:
C20/A4 [1] = assay: In vitro inhibition of Chondrocyte cell line C20/A4 apoptosis at 10 uM of compound; assay type: functional, Homo sapiens
Procedure, shortened: (§1)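 Immortalized human chondrocyte line C20/A4 seeded at 20 000 cells/well overnight, then exposed 24 h to 4 μg/mL camptothecin with or without compound. Floating and adherent cells combined and lysed 30 min at 4 °C, then clarified at 14000g. Mono- and oligonucleosome DNA fragments measured by cell death ELISA; result expressed as % inhibition of apoptosis.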

C20/A4 [2] = assay: In vitro inhibition of Chondrocyte cell line C20/A4 apoptosis at 25 uM of compound; assay type: functional, Homo sapiens; procedure, shortened: as §1
Caspase-4 = biological target: T1, Caspase-4 (Homo sapiens, UniProt P49662); assay: Inhibitory activity against caspase-4; conditions: read-out: Ki app
T1 sequence (P49662 whole entry): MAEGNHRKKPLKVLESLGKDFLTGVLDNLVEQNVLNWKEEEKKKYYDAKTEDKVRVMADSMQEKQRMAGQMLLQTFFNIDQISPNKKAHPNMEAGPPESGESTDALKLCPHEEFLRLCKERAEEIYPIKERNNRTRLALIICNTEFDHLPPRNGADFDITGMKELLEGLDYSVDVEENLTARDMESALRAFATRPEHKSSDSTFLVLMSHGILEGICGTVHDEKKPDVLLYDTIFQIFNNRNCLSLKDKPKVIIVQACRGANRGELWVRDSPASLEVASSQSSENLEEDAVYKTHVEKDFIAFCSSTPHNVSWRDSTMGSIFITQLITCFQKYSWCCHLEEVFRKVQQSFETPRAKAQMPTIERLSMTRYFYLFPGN
Procedure, shortened: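 Recombinant full-length human caspase 4, ~10 units/assay, in potassium acetate pH 5.8 with 1 mM EDTA, 10% sucrose, 0.1% CHAPS and 5 mM β-mercaptoethanol. Substrate 100 μM Ac-LEED-AMC. Read at 360/460 nm, 30 °C, 5% final DMSO. Single-dose screen (typically 5–50 μM), then IC50 curves for actives.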

Caspase-6 = biological target: T2, Caspase-6 (Homo sapiens, UniProt P55212); assay: Inhibitory activity against Caspase-6; conditions: read-out: Ki app
T2 sequence (P55212 whole entry): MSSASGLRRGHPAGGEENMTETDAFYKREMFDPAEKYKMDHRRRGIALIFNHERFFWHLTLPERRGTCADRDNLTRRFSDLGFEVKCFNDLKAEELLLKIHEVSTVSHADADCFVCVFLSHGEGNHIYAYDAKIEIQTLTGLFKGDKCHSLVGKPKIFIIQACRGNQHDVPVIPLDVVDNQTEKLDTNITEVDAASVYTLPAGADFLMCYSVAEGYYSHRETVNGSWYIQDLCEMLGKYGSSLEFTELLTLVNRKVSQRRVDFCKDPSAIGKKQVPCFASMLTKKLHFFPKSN
Procedure, shortened: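 Recombinant full-length human caspase 6 (~10 units/assay) in 50 mM Tris-HCl pH 7.4 with 0.1% CHAPS, 1.5 mM MgCl2, 1 mM EDTA and 5 mM β-mercaptoethanol. Substrate 10 μM Ac-DEVD-AMC. AMC monitored at 360/460 nm, 30 °C, final DMSO 5%. Single-dose screen (typically 5–50 μM), then IC50 determination.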

Caspase-3 [3] = biological target: T3, Caspase-3 (Homo sapiens, UniProt P42574); assay: Inhibition of recombinant human caspase-3
T3 sequence (P42574 whole entry): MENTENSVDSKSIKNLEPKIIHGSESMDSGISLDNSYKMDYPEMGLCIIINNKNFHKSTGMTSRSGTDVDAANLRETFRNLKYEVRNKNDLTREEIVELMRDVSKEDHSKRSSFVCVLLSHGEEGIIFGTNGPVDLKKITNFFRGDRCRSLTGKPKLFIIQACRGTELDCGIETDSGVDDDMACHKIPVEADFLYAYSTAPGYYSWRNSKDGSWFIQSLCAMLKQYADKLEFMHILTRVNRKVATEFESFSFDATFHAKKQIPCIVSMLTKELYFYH

Caspase-1 = biological target: T4, Caspase-1 (Homo sapiens, UniProt P29466); assay: Inhibitory activity against caspase-1; conditions: read-out: Ki app
T4 sequence (P29466 whole entry): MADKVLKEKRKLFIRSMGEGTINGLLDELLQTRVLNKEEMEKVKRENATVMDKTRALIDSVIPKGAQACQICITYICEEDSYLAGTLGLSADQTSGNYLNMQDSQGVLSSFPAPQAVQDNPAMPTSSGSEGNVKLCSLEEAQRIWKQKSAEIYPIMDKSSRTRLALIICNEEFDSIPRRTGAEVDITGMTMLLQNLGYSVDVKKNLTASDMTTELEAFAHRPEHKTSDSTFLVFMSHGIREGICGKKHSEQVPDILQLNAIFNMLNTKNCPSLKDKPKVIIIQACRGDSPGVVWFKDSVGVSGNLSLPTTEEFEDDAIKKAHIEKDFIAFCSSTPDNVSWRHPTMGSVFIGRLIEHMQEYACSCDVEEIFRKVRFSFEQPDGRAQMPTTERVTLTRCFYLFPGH
Procedure, shortened: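 Recombinant full-length human caspase 1, ~10 units/assay, in 25 mM K+HEPES pH 7.5 with 10% sucrose, 0.1% CHAPS and 5 mM β-mercaptoethanol. Substrate 10 μM Ac-YVAD-AMC. AMC read at 360/460 nm, 30 °C, with 5% final DMSO. Single-dose screen (typically 5–50 μM), followed by IC50 curves for active compounds.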

Caspase-8 = Caspase-8 (Homo sapiens, UniProt Q14790); assay: Inhibitory activity against Caspase-8; conditions: read-out: Ki app
Procedure, shortened: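 Recombinant full-length human caspase 8, ~10 units/assay, in Na+MOPS pH 7.5 with 10% glycerol, 0.25 mM EDTA and 5 mM β-mercaptoethanol. Substrate 10 μM Ac-IETD-AMC. Fluorescence at 360/460 nm, 30 °C, 5% final DMSO. Compounds screened at a single dose (typically 5–50 μM), then full IC50 curves for actives.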

Caspase-9 = biological target: T5, Caspase-9 (Homo sapiens, UniProt P55211); assay: Inhibitory activity against Caspase-9; conditions: read-out: Ki app
T5 sequence (P55211 whole entry): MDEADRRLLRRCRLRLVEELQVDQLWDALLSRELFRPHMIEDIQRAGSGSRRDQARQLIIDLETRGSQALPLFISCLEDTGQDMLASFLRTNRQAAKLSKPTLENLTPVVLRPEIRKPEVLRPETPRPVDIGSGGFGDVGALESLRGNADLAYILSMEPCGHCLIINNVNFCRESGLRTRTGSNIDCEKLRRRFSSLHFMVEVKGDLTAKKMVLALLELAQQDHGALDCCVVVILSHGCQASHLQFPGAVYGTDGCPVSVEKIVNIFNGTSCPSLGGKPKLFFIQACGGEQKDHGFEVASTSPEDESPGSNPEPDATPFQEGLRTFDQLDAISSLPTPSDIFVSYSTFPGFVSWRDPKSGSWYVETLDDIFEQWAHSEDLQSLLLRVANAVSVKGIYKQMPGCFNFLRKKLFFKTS

Caspase-3 [4] = biological target: T3, Caspase-3; assay: Inhibitory activity against caspase-3; conditions: read-out: Ki app
Procedure, shortened: (§2)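 Recombinant full-length human caspase 3 or 7, ~10 units/assay (1 unit = 1 pmol AMC/min). Substrate 10 μM Ac-DEVD-AMC. AMC fluorescence at 360/460 nm, 30 °C, with 5% final DMSO. Single-dose screen (typically 5–50 μM), then IC50 curves; repeated IC50s had CVs typically <30%.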

Caspase-2 = biological target: T6, Caspase-2 (Homo sapiens, UniProt P42575); assay: Inhibitory activity against caspase-2; conditions: read-out: Ki app
T6 sequence (P42575 whole entry): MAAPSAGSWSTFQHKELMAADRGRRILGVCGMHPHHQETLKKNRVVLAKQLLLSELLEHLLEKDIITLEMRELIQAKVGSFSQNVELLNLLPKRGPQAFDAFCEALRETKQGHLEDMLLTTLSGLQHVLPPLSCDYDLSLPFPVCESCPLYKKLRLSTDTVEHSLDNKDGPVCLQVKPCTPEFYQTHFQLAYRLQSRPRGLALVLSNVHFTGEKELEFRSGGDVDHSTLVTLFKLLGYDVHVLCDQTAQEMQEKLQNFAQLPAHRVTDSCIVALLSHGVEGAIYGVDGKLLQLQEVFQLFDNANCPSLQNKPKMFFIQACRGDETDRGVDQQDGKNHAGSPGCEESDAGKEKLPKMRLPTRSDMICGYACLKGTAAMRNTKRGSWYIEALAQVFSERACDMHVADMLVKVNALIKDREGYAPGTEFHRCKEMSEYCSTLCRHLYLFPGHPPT
Procedure, shortened: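 Recombinant full-length human caspase 2 (~10 units/assay) in 50 mM sodium acetate pH 6.2 with 10% glycerol, 0.25 mM EDTA and 5 mM β-mercaptoethanol. Substrate 25 μM Ac-VDVAD-AMC. Fluorescence at 360/460 nm, 30 °C, final DMSO 5%. Compounds screened at a single dose (typically 5–50 μM), then full IC50 curves where activity was seen.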

Caspase-7 = biological target: T7, Caspase-7 (Homo sapiens, UniProt P55210); assay: Inhibitory activity against Caspase-7; conditions: read-out: Ki app; procedure, shortened: as §2
T7 sequence (P55210 whole entry): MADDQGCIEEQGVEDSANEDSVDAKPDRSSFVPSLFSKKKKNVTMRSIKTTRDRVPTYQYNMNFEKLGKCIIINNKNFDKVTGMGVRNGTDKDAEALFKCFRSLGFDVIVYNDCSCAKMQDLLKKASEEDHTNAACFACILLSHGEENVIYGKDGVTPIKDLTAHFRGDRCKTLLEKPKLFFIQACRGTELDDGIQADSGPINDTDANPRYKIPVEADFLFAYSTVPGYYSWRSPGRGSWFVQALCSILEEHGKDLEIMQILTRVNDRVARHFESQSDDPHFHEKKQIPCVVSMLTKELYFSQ

C20/A4 [5] = assay: In vitro inhibition of Chondrocyte cell line C20/A4 apoptosis at 10 uM of compound; Not active; assay type: functional, cell-based; conditions: Homo sapiens; procedure, shortened: as §1
C20/A4 [6] = assay: In vitro inhibition of Chondrocyte cell line C20/A4 apoptosis at 25 uM of compound; Not active; assay type: functional, cell-based; conditions: Homo sapiens; procedure, shortened: as §1
Jurkat (Homo sapiens) [7] = assay: In vitro inhibition of Jurkat cell apoptosis at 10 uM of compound
Jurkat (Homo sapiens) [8] = assay: In vitro inhibition of Jurkat cell apoptosis at 50 uM of compound
Caspase-3 [9] = biological target: T3, Caspase-3; assay: In vitro inhibition of Caspase-3 in presence of camptothecin induced chondrocyte cell cytosol.
Procedure, shortened: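 IC50 measured in cytosol from camptothecin-treated (apoptotic) chondrocytes at 90% of assay volume. Two conditions: the endogenous caspase 3-like activity alone, or with added recombinant human caspase 3 (~10 units/assay). Buffer was 25 mM K+HEPES pH 7.5, 0.1% CHAPS, 50 mM KCl and 5 mM β-mercaptoethanol, with 10 μM Ac-DEVD-AMC. AMC fluorescence was read at 30 °C (ex 360/em 460 nm) with 5% final DMSO.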

Caspase-3 [10] = biological target: T3, Caspase-3; assay: In vitro inhibition of Caspase-3 in presence of uninduced chondrocyte cell cytosol
Procedure, shortened: (§3)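 IC50 against recombinant full-length human caspase 3 (~10 units/assay; 1 unit = 1 pmol AMC/min), with cytosol from uninduced (nonapoptotic) chondrocytes making up 90% of assay volume. Assay buffer was 25 mM K+HEPES pH 7.5, 0.1% CHAPS, 50 mM KCl and 5 mM β-mercaptoethanol, with 10 μM Ac-DEVD-AMC. AMC was read at 30 °C (ex 360/em 460 nm) with 5% final DMSO.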

Caspase-3 [11] = biological target: T3, Caspase-3; assay: In vitro inhibition of Caspase-3 in presence of naive chondrocyte cell cytosol; procedure, shortened: as §3

Chain of Caspase-8 (Q14790 217-374 limits assumed): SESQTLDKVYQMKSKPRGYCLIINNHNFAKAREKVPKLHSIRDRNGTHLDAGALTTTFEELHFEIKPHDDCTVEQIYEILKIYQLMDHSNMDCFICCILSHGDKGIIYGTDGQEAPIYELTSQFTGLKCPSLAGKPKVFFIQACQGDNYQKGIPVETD
Chain of Caspase-8 (Q14790 385-479 limits assumed): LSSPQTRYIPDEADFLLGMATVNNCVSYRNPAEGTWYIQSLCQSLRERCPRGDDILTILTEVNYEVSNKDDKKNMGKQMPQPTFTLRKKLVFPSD

Row | Structure (SMILES) | Inhibition (C20/A4 [1]) | Inhibition (C20/A4 [2]) | Ki (Caspase-4) | Ki (Caspase-6) | IC50 (Caspase-3 [3]) | Ki (Caspase-1) | Ki (Caspase-8) | Ki (Caspase-9) | Ki (Caspase-3 [4]) | Ki (Caspase-2) | Ki (Caspase-7) | Inhibition (Jurkat (Homo sapiens) [7]) | Inhibition (Jurkat (Homo sapiens) [8]) | also measured
1 | O=C1C(=O)N(Cc2ccncc2)c2ccc(S(=O)(=O)N3CCC[C@H]3COc3ccccc3)cc21 | 64% | 89% | – | – | – | – | – | – | – | – | – | – | – | –
2 | O=C1Nc2ccc(S(=O)(=O)N3CCCC3)cc2C1=O | – | – | > 50 µM | > 50 µM | 2.8 µM | 9 µM | > 50 µM | 12 µM | 1.4 µM | > 50 µM | 3 µM | – | – | –
3 | CN1C(=O)C(=O)c2cc(C(=O)O)ccc21 | – | – | – | – | > 50 µM | – | – | – | – | – | – | – | – | –
4 | CN1C(=O)C(=O)c2cc([N+](=O)[O-])ccc21 | – | – | 4 µM | 1.7 µM | 1 µM | 12 µM | > 50 µM | 7.2 µM | 0.5 µM | > 50 µM | 0.29 µM | – | – | –
5 | COC[C@H]1CCCN1S(=O)(=O)c1ccc2c(c1)C(=O)C(=O)N2 | – | – | – | – | 18 µM | – | – | – | – | – | – | 15% | 22% | NA (C20/A4 [5]): inactive; NA (C20/A4 [6]): inactive
6 | C=CCN1C(=O)C(=O)c2cc(S(=O)(=O)N3CCC[C@H]3COc3ccccc3)ccc21 | 71% | 95% | – | – | – | – | – | – | – | – | – | 60% | 89% | –
7 | O=C1C(=O)N(Cc2ccccc2)c2ccc([N+](=O)[O-])cc21 | – | – | 5 µM | 1 µM | 0.25 µM | 18 µM | 31 µM | 5 µM | 0.13 µM | > 25 µM | 0.17 µM | – | – | –
8 | CN1C(=O)C(=O)c2ccccc21 | – | – | – | – | > 50 µM | – | – | – | – | – | – | – | – | –
9 | O=C1Nc2ccc(S(=O)(=O)N3CCCC3C(=O)Nc3ccccc3)cc2C1=O (centres undefined) | – | – | – | – | 0.14 µM | – | – | – | – | – | – | – | – | –
10 | CN1C(=O)C(=O)c2cc(S(=O)(=O)N3CCC[C@H]3COc3ccccc3)ccc21 | 48% | 85% | – | – | 30 µM and 47 µM | – | – | – | – | – | – | 41% | 92% | IC50 (Caspase-3 [9]): 0.84 µM; IC50 (Caspase-3 [10]): 7.5 µM; IC50 (Caspase-3 [11]): 7.5 µM
